Results: ChEMBL document CHEMBL2062460, “Disubstituted thiourea derivatives and their activity on CNS: synthesis and biological evaluation” (Eur J Med Chem, 2012)
Converted amounts (≈) assume the structure as drawn. The source made the active and inactive calls. The calls are words filed in the database; no cut-off is given here.

Columns and labels:
[1] = tested on: Pseudomonas aeruginosa; assay: Antibacterial activity against Pseudomonas aeruginosa NCTC 6749 at 400 ug/disc after 18 hrs by disc diffusion method; assay type: functional, organism-based
Outline: (§1)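 Disc diffusion per CLSI on Mueller–Hinton II agar; 9 mm paper discs loaded from methanol or DMSO solutions to 400 µg per disc, dried; growth inhibition zone diameter read after 18 h at 35 °C.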

[2] = tested on: Staphylococcus aureus; assay: Antibacterial activity against methicillin-resistant Staphylococcus aureus clinical isolate 376/09 after 18 hrs by twofold serial agar dilution technique; assay type: functional; conditions: clinical isolate 376/09, 18 h
Outline: (§2)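 Clinical isolates came from patients in Warsaw Medical University Hospitals and were classed as methicillin-susceptible or -resistant. MIC was determined by twofold serial agar dilution on Mueller–Hinton II agar (CLSI), 3.125–400 µg/mL in agar, with compounds in methanol or DMSO. Inoculum was 10^4 CFU/mL and plates were read after 18 h at 35 °C.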

[3] = tested on: Candida albicans; assay: Antifungal activity against Candida albicans ATCC 90028 at 400 ug/disc after 18 hrs by disc diffusion method; assay type: functional, organism-based
Outline: (§3)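 Yeasts tested by disc diffusion (CLSI) on RPMI agar with 2% glucose; 9 mm paper discs bearing 400 µg compound from methanol or DMSO solution; inhibition zone diameter read after 18 h at 35 °C.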

[4] = tested on: Micrococcus luteus; assay: Antibacterial activity against Micrococcus luteus ATCC 10240 at 400 ug/disc after 18 hrs by disc diffusion method; assay type: functional; conditions: ATCC 10240, 18 h, read-out: DIZ; outline: as §1
[5] = tested on: Staphylococcus aureus; assay: Antibacterial activity against Staphylococcus aureus ATCC 6538 at 400 ug/disc after 18 hrs by disc diffusion method; assay type: functional; conditions: ATCC 6538, 18 h, read-out: DIZ; outline: as §1
[6] = tested on: Staphylococcus aureus; assay: Antibacterial activity against methicillin-resistant Staphylococcus aureus clinical isolate 307/08 after 18 hrs by twofold serial agar dilution technique; assay type: functional; conditions: clinical isolate 307/08, 18 h; outline: as §2
[7] = tested on: Human immunodeficiency virus 1; assay: Antiviral activity against HIV1 infected in human MT4 cells assessed as virus-induced cytopathogenicity after 4 days by MTT assay; assay type: functional, organism-based; conditions: Human immunodeficiency virus 1, MT4, 96 h
[8] = tested on: Staphylococcus aureus; assay: Antibacterial activity against Staphylococcus aureus ATCC 25923 at 400 ug/disc after 18 hrs by disc diffusion method; assay type: functional; conditions: ATCC 25923, 18 h, read-out: DIZ; outline: as §1
[9] = tested on: Pseudomonas aeruginosa; assay: Antibacterial activity against Pseudomonas aeruginosa ATCC 27853 at 400 ug/disc after 18 hrs by disc diffusion method; assay type: functional, organism-based; outline: as §1
[10] = tested on: Bacillus cereus; assay: Antibacterial activity against Bacillus cereus ATCC 11778 after 18 hrs by twofold serial agar dilution technique; assay type: functional; conditions: ATCC 11778, 18 h
[11] = tested on: Micrococcus luteus; assay: Antibacterial activity against Micrococcus luteus ATCC 9341 at 400 ug/disc after 18 hrs by disc diffusion method; assay type: functional; conditions: ATCC 9341, 18 h, read-out: DIZ; outline: as §1
[12] = tested on: Staphylococcus aureus; assay: Antibacterial activity against Staphylococcus aureus NCTC 4163 after 18 hrs by twofold serial agar dilution technique; assay type: functional; conditions: NCTC 4163, 18 h
Outline: (§4)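 Twofold serial agar dilution on Mueller–Hinton II agar, following CLSI guidelines. Compounds were dissolved in methanol or DMSO and tested at final agar concentrations of 3.125–400 µg/mL. Final inoculum was 10^4 CFU/mL.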

[13] = tested on: Staphylococcus epidermidis; assay: Antibacterial activity against methicillin-resistant Staphylococcus epidermidis clinical isolate 377/09 after 18 hrs by twofold serial agar dilution technique; assay type: functional; conditions: clinical isolate 377/09, 18 h; outline: as §2
[14] = tested on: Bacillus subtilis; assay: Antibacterial activity against Bacillus subtilis ATCC 6633 after 18 hrs by twofold serial agar dilution technique; assay type: functional; conditions: ATCC 6633, 18 h
[15] = tested on: Staphylococcus aureus; assay: Antibacterial activity against methicillin-susceptible Staphylococcus aureus clinical isolate 372/09 after 18 hrs by twofold serial agar dilution technique; assay type: functional; conditions: clinical isolate 372/09, 18 h; outline: as §2
[16] = tested on: Staphylococcus aureus; assay: Antibacterial activity against methicillin-resistant Staphylococcus aureus clinical isolate 275/08 after 18 hrs by twofold serial agar dilution technique; assay type: functional; conditions: clinical isolate 275/08, 18 h; outline: as §2
[17] = tested on: Staphylococcus aureus; assay: Antibacterial activity against Staphylococcus aureus ATCC 25923 after 18 hrs by twofold serial agar dilution technique; assay type: functional; conditions: ATCC 25923, 18 h; outline: as §4
[18] = tested on: Staphylococcus aureus; assay: Antibacterial activity against methicillin-resistant Staphylococcus aureus clinical isolate 329/08 after 18 hrs by twofold serial agar dilution technique; assay type: functional; conditions: clinical isolate 329/08, 18 h; outline: as §2
[19] = tested on: Staphylococcus epidermidis; assay: Antibacterial activity against methicillin-resistant Staphylococcus epidermidis clinical isolate 340/09 after 18 hrs by twofold serial agar dilution technique; assay type: functional; conditions: clinical isolate 340/09, 18 h; outline: as §2
[20] = tested on: Escherichia coli; assay: Antibacterial activity against Escherichia coli ATCC 25922 at 400 ug/disc after 18 hrs by disc diffusion method; assay type: functional, organism-based; outline: as §1
[21] = tested on: Bacillus subtilis; assay: Antibacterial activity against Bacillus subtilis ATCC 6633 at 400 ug/disc after 18 hrs by disc diffusion method; assay type: functional; conditions: ATCC 6633, 18 h, read-out: DIZ; outline: as §1
[22] = tested on: Bordetella bronchiseptica; assay: Antibacterial activity against Bordetella bronchiseptica ATCC 4617 at 400 ug/disc after 18 hrs by disc diffusion method; assay type: functional, organism-based; outline: as §1
[23] = tested on: Staphylococcus aureus; assay: Antibacterial activity against Staphylococcus aureus ATCC 29213 at 400 ug/disc after 18 hrs by disc diffusion method; assay type: functional; conditions: ATCC 29213, 18 h, read-out: DIZ; outline: as §1
[24] = tested on: Escherichia coli; assay: Antibacterial activity against Escherichia coli ATCC 10538 at 400 ug/disc after 18 hrs by disc diffusion method; assay type: functional, organism-based; outline: as §1
[25] = tested on: Staphylococcus aureus; assay: Antibacterial activity against methicillin-susceptible Staphylococcus aureus clinical isolate 339/09 after 18 hrs by twofold serial agar dilution technique; assay type: functional; conditions: clinical isolate 339/09, 18 h; outline: as §2
[26] = tested on: Staphylococcus aureus; assay: Antibacterial activity against methicillin-resistant Staphylococcus aureus clinical isolate 325/09 after 18 hrs by twofold serial agar dilution technique; assay type: functional; conditions: clinical isolate 325/09, 18 h; outline: as §2
[27] = tested on: Staphylococcus epidermidis; assay: Antibacterial activity against methicillin-resistant Staphylococcus epidermidis clinical isolate 317/08 after 18 hrs by twofold serial agar dilution technique; assay type: functional; conditions: clinical isolate 317/08, 18 h; outline: as §2
[28] = tested on: Candida parapsilosis; assay: Antifungal activity against Candida parapsilosis ATCC 22019 at 400 ug/disc after 18 hrs by disc diffusion method; assay type: functional, organism-based; outline: as §3
[29] = tested on: Staphylococcus epidermidis; assay: Antibacterial activity against methicillin-resistant Staphylococcus epidermidis clinical isolate 315/08 after 18 hrs by twofold serial agar dilution technique; assay type: functional; conditions: clinical isolate 315/08, 18 h; outline: as §2
[30] = tested on: Staphylococcus aureus; assay: Antibacterial activity against methicillin-susceptible Staphylococcus aureus clinical isolate 269/08 after 18 hrs by twofold serial agar dilution technique; assay type: functional; conditions: clinical isolate 269/08, 18 h; outline: as §2
[31] = tested on: Staphylococcus epidermidis; assay: Antibacterial activity against methicillin-resistant Staphylococcus epidermidis clinical isolate 341/09 after 18 hrs by twofold serial agar dilution technique; assay type: functional; conditions: clinical isolate 341/09, 18 h; outline: as §2
[32] = tested on: Staphylococcus aureus; assay: Antibacterial activity against methicillin-resistant Staphylococcus aureus clinical isolate 306/08 after 18 hrs by twofold serial agar dilution technique; assay type: functional; conditions: clinical isolate 306/08, 18 h; outline: as §2
[33] = tested on: Proteus vulgaris; assay: Antibacterial activity against Proteus vulgaris NCTC 4635 at 400 ug/disc after 18 hrs by disc diffusion method; assay type: functional, organism-based; outline: as §1
[34] = tested on: Staphylococcus epidermidis; assay: Antibacterial activity against methicillin-resistant Staphylococcus epidermidis clinical isolate 342/09 after 18 hrs by twofold serial agar dilution technique; assay type: functional; conditions: clinical isolate 342/09, 18 h; outline: as §2
[35] = tested on: Staphylococcus aureus; assay: Antibacterial activity against methicillin-susceptible Staphylococcus aureus clinical isolate 338/08 after 18 hrs by twofold serial agar dilution technique; assay type: functional; conditions: clinical isolate 338/08, 18 h; outline: as §2
[36] = tested on: Pseudomonas aeruginosa; assay: Antibacterial activity against Pseudomonas aeruginosa ATCC 15442 at 400 ug/disc after 18 hrs by disc diffusion method; assay type: functional, organism-based; outline: as §1

With S=C(Nc1nc[nH]n1)Nc1ccccc1Br the “diameter of the inhibition zone (DIZ)” value [1] was “inactive”, the MIC [2] was 50 µg/mL (≈ 168 µM) and the “diameter of the inhibition zone (DIZ)” value [3] was “inactive”. For the same compound, the zone of inhibition at 400 µg/disc [4] was 15 mm, the zone of inhibition at 400 µg/disc [5] was 12 mm and the MIC [6] was 50 µg/mL (≈ 168 µM). For the same compound, the EC50 [7] was > 100 µM, the zone of inhibition at 400 µg/disc [8] was 13 mm and the “diameter of the inhibition zone (DIZ)” value [9] was “inactive”. It also gave an MIC [10] of 25 µg/mL (≈ 83.8 µM), a zone of inhibition at 400 µg/disc [11] of 16 mm and an MIC [12] of 50 µg/mL (≈ 168 µM). It also gave an MIC [13] of 50 µg/mL (≈ 168 µM), an MIC [14] of 12.5 µg/mL (≈ 41.9 µM) and an MIC [15] of 50 µg/mL (≈ 168 µM). The MIC [16] was 100 µg/mL (≈ 335 µM), the MIC [17] was 50 µg/mL (≈ 168 µM) and the MIC [18] was 50 µg/mL (≈ 168 µM). The MIC [19] was 50 µg/mL (≈ 168 µM), the “diameter of the inhibition zone (DIZ)” value [20] was “inactive” and the zone of inhibition at 400 µg/disc [21] was 17 mm. The “diameter of the inhibition zone (DIZ)” value [22] was “inactive”, the zone of inhibition at 400 µg/disc [23] was 12 mm and the “diameter of the inhibition zone (DIZ)” value [24] was “inactive”. The MIC [25] was 50 µg/mL (≈ 168 µM), the MIC [26] was 50 µg/mL (≈ 168 µM) and the MIC [27] was 100 µg/mL (≈ 335 µM). For the same compound, the “diameter of the inhibition zone (DIZ)” value [28] was “inactive”, the MIC [29] was 100 µg/mL (≈ 335 µM) and the MIC [30] was 50 µg/mL (≈ 168 µM). For the same compound, the MIC [31] was 100 µg/mL (≈ 335 µM), the MIC [32] was 50 µg/mL (≈ 168 µM) and the “diameter of the inhibition zone (DIZ)” value [33] was “inactive”. The MIC [34] was 50 µg/mL (≈ 168 µM), the MIC [35] was 50 µg/mL (≈ 168 µM) and the “diameter of the inhibition zone (DIZ)” value [36] was “inactive”.
